HSP90 inh = HSP90 refolding inhibition in rabbit reticulocyte lysate. AID 1789. 290,000 compounds, 0.91% hits. luciferase refolding luminescence, 3 h. inhibition, % at 5.6 µM;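 active = inhibition above the screen-wide mean plus 3 SD, computed separately per campaign, cut at about 16% in these data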;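 also: 0% = DMSO wells and 100% = 60 µM geldanamycin wells; inhibitors lower the luminescence because luciferase stays unfolded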
SENP1 FRET inh = SENP1 (human) catalytic domain inhibition. Q9P0U3. recombinant SENP1 catalytic domain, CyPet-SUMO1-YPet FRET cleavage. inhibition, % at 10 µM. 360,000 compounds, 0.21% hits. AID 624204;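 active = inhibition at least 30% at 10 µM, raw YFP signal under a set limit, fluorescence ratio 0.5 to 1.5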;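 also: 0% = enzyme with DMSO and 100% = no enzyme wells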
Target sequence (Q9P0U3 419-644 limits assumed): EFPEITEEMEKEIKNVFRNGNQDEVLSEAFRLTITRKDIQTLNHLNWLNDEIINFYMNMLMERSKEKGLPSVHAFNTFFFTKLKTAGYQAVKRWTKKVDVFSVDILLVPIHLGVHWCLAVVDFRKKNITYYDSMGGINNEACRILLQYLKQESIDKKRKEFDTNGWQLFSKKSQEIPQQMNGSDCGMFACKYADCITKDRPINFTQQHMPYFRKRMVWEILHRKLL
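Controls: no-enzyme wells low, DMSO-plus-enzyme wells high control. Test system: human recombinant His6-tagged SENP1 catalytic domain enzyme. Reagent: SFCypet-SUMO1-SFYpet FRET protein substrate, 25 nM final. Doses: one dose per compound, 10 µM, 0.5% DMSO. Detection: FRET, CFP and YFP emission. Timing: 50 min reaction at room temperature.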
SENP7 block = inhibitors of human SENP7 protease; 330,000 compounds, 1.5% hits; inhibition, % at 5 µM; recombinant SENP7, Z-RLRGG-aminoluciferin luminescence, 40 min; Q9BQF6; AID 434973;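 active = inhibition above about 50% at the single test dose, limit read from the data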;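 also: plate controls were DMSO with enzyme for no effect and no enzyme buffer wells for full effect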
Target sequence (Q9BQF6 706-1050 limits assumed): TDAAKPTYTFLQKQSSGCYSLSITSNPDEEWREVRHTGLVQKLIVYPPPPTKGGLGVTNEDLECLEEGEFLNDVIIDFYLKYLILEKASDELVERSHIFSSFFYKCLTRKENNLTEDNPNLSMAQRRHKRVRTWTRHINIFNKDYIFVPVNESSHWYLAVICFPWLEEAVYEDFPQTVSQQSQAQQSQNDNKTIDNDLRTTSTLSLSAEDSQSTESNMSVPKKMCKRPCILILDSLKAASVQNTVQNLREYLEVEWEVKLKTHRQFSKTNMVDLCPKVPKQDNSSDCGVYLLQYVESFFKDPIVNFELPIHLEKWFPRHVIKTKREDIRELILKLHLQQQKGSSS
SENP8 block-1 = inhibitors of human SENP8 protease; Q96LD8; purified SENP8, Z-RLRGG-aminoluciferin cleavage, luminescence; inhibition, % at 10 µM; 330,000 compounds, 1.2% hits; AID 2540; in the data active = inhibition above about 50%
SENP8 block-2 = inhibitors of human SENP8 protease; recombinant SENP8, Nedd8 substrate fluorescence; 360,000 compounds, 0.64% hits; Q96LD8; AID 602440; inhibition, % at 20 µM; in the data active = inhibition mostly above about 40%, no sharp cut-off; inactive = mostly below about 27%
SENP6 inh = SENP6 protease inhibition; Q9GZR1; Recombinant SENP6 catalytic domain, aminoluciferin luminescence; inhibition, % at 10 µM; 330,000 compounds, 1.8% hits; AID 2599;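 active = inhibition above about 50% at the single tested dose, limit read from the data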;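 also: plate controls were DMSO wells with enzyme for no effect and DMSO wells lacking enzyme for full effect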
SENP8 conf = confirmation of human SENP8 protease inhibitors | shares compounds with SENP7 block | Recombinant SENP8, Z-RLRGG-aminoluciferin luminescence, 60 min | inhibition, % at 12.5 µM | 6,200 compounds, 40% hits | AID 488912;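 active = mean inhibition across replicates above about 50%, limit read from the data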
SENP6 conf = confirmation of human SENP6 protease inhibitors; shares compounds with SENP7 block; recombinant SENP6, Z-RLRGG-aminoluciferin luminescence; inhibition, % at 12.5 µM; 6,200 compounds, 58% hits
SENP7 confirm = human SENP7 inhibition, confirmed; shares compounds with SENP7 block; recombinant SENP7, Z-RLRGG-aminoluciferin luminescence, 40 min; inhibition, % at 12.5 µM; 6,200 compounds, 69% hits
Casp3 select = caspase-3 inhibition (SENP selectivity assay). shares compounds with SENP7 block. purified caspase-3, Z-DEVD-aminoluciferin luminescence, 60 min. inhibition, % at 12.5 µM. 6,200 compounds, 60% hits. AID 488918;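 active = mean inhibition above about 50%, limit read from the data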;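 also: plate controls were enzyme with DMSO for no effect and wells without caspase-3 for full effect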
Luc interf = luminescence interference (SENP counter-screen); shares compounds with SENP7 block; Pre-incubated SENP8/Z-RLRGG-aminoluciferin, luciferase luminescence interference; inhibition, % at 12.5 µM; 6,200 compounds, 39% hits; AID 488919;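 active = mean inhibition above about 50% when retested at one dose, limit read from the data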;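 also: plate controls were DMSO wells with completed reaction for no effect and substrate without enzyme for full effect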
* hit, by the source's call; i = inactive; · = no result given. Only some compounds are listed: those with a hit (about 2.9% of all), similar ones and a draw of the others.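 The calls were made as follows, unless noted: active = mean inhibition above about 50% in the one-dose retest (limit read from the data); inactive = the rest.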

SMILES | HSP90 inh | SENP1 FRET inh | SENP7 block | SENP8 block-1 | SENP8 block-2 | SENP6 inh | SENP8 conf | SENP6 conf | SENP7 confirm | Casp3 select | Luc interf
CCN1CCN(CCCNC(=O)C2CCCN(c3nc4c(C)cc(C)cc4s3)C2)CC1 (stereo not given) | 1 | -1 | -7 | 1 | 4 | -23 | · | · | · | · | ·
CCCCNc1cc(NC(C)=O)cc2cc(OC)c(OC)cc12 | 2 | 3 | -10 | 32 | -272 | 51* | 27 | 55* | 15 | 2 | 1
COc1ccccc1NC(=O)Nc1cccc(C(=O)O)c1 | 2 | 3 | 44 | 30 | -5 | 60* | 56* | 52* | 80* | 77* | 63*
CC1(C(=O)NCc2cccs2)Cc2c(-c3ccccc3)ccnc2O1 (stereo not given) | · | -1 | · | · | 14 | · | · | · | · | · | ·
CC(C)=CCN1CCN(Cc2ccc(Sc3nncn3C)o2)CC1CCO (stereo not given) | 1 | -1 | 3 | -4 | 10 | -1 | · | · | · | · | ·
CC(C)=NOC(=O)c1ccc(-c2ccccc2)cc1 | -3 | 0 | 72* | 58* | 29 | 77* | 75* | 76* | 90* | 71* | 67*
Cc1cc(/C=C2/C(=O)NN(c3ccccc3)C2=O)c(C)n1-c1cccc(O)c1 | 14 | 0 | 65* | 66* | 29 | 80* | 68* | 73* | 93* | 67* | 11
COc1ccc(NC(=O)c2ccc(-c3ccccc3Cl)o2)cc1 | -2 | 0 | 52* | 69* | 6 | 75* | 48 | 64* | 86* | 49 | 5
Cc1nn(-c2ccccc2)c2c1C(c1ccc(Br)s1)C(C#N)=C(N)O2 (stereo not given) | 9 | -7 | · | · | 14 | · | · | · | · | · | ·
Cc1cc(C(=O)Nc2ccc(C(=O)O)cc2)c(C)o1 | 2 | 0 | 74* | 68* | 7 | 80* | -6 | 61* | 88* | 91* | 65*
O=C(N/N=C/c1ccc(O)cc1)c1cccc(N/N=C/c2ccc(O)cc2)c1 | 12 | -2 | 22 | 15 | -32 | 52* | 6 | -11 | 25 | 25 | 32
CN(NC(=O)/C=C/C(=O)O)c1ncc(C(F)(F)F)cc1Cl | -1 | 0 | -10 | -10 | 2 | -17 | · | · | · | · | ·
Cn1c(=O)c2c(O)c(Cc3ccccc3)c(=O)[nH]c2n(C)c1=O | 3 | -3 | 29 | 4 | 7 | 61* | 42 | 39 | 66* | 64* | 8
O=CNc1cc(-c2cccc(F)c2)cn2c(-c3ccc(F)c(Cl)c3)cnc12 | · | -12 | · | · | -368 | · | · | · | · | · | ·
O=C(Nc1ccc(NC(=O)c2cccs2)cc1)c1cccs1 | -1 | 0 | 26 | -15 | 1 | -22 | · | · | · | · | ·
Cc1ccsc1/C=C1\CCC(C2CCCC2)C1=O (stereo not given) | 0 | -1 | 83* | 85* | 14 | 97* | 76* | 81* | 92* | 80* | 70*
C(/C=C/c1ccccc1)=N/N1CCN(c2ccccc2)CC1 | 1 | 1 | 61* | -12 | 24 | 14 | 12 | 12 | 25 | 39 | 12
Cc1ccc(S(=O)(=O)N(C)C)cc1-n1c(SCC(=O)Nc2ccccc2)nc2ccccc2c1=O | 8 | 1 | 8 | 1 | 3 | 50* | 0 | -5 | -7 | -2 | -5
S=C(N/N=C/c1ccco1)NC1CC2CCC1C2 (stereo not given) | 3 | 0 | 4 | 2 | 5 | 16 | · | · | · | · | ·
COc1ccccc1NS(=O)(=O)c1cc(N)ccc1N1CCCC1 | · | -27 | -3 | 1 | -356 | 11 | · | · | · | · | ·
CN(C)CCCN(C(=O)c1ccc(S(=O)(=O)N2CCc3ccccc32)cc1)c1nc2ccc(F)cc2s1 | 0 | 1 | 2 | -5 | 17 | -12 | · | · | · | · | ·
Cc1[nH]n(-c2ccc([N+](=O)[O-])cc2)c(=O)c1C=NCCN1CCN(C(=O)c2cccc(F)c2)CC1 | 1 | 5 | 88* | 67* | 15 | 90* | 9 | 10 | 6 | 49 | 57*
CN(Cc1ccccc1)C(=O)COC(=O)c1ccc[nH]c1=O | · | 2 | 4 | -7 | -12 | 16 | · | · | · | · | ·
Brc1ccc2nc(-c3c[nH]c4ccccc34)cn2c1 | 5 | 0 | 24 | 79* | -157 | 81* | 49 | 90* | 97* | 68* | 90*
Clc1ccc(COn2nnc3ccccc32)c(Cl)c1 | 5 | 2 | 36 | 10 | -8 | 60* | 46 | 46 | 77* | 36 | 47
SMILES | HSP90 inh | SENP1 FRET inh | SENP7 block | SENP8 block-1 | SENP8 block-2 | SENP6 inh | SENP8 conf | SENP6 conf | SENP7 confirm | Casp3 select | Luc interf
CCSc1nnc(NC(=O)c2cccnc2Cl)s1 | 1 | -2 | -2 | -13 | 6 | 26 | · | · | · | · | ·
COc1ccccc1C(=O)Nc1onc(C)c1C#N | 2 | 0 | 0 | -7 | 6 | -4 | · | · | · | · | ·
CC1CN(CC(O)c2ccc(Br)cc2)CCO1 (stereo not given) | · | 1 | · | · | 6 | · | · | · | · | · | ·
COC/C=C/C1=CC2=CC(=O)C(C)(OC(=O)c3cnc4ccccc4n3)C(=O)C2=CO1 (stereo not given) | · | · | 4 | 2 | · | -7 | · | · | · | · | ·
CC1CCCC(C)N1C(=O)CSc1nc(N)c(-c2ccccc2)c(=O)[nH]1 (stereo not given) | 1 | 0 | 87* | 7 | 7 | 7 | 4 | 4 | 1 | 1 | 1
COCCCn1c(-c2ccsc2)nc2c1c(=O)[nH]c(=O)n2Cc1ccccc1 | -1 | -8 | 4 | 3 | -50 | 11 | · | · | · | · | ·
CCOC(=O)C1(Cc2ccccc2Cl)CCN(C(=O)CCn2ccnc2C)CC1 | 0 | 1 | -9 | -9 | 4 | -22 | · | · | · | · | ·
CCN(C(=O)COC(=O)c1cc(-c2ccc3cc(OC)ccc3c2)nc2ccccc12)C1CCS(=O)(=O)C1 (stereo not given) | 1 | · | 92* | 89* | · | 94* | 49 | 74* | 23 | 77* | 18
CC(=O)NCCCc1nc2ccccc2n1Cc1ccccc1F | -8 | 1 | 55* | -7 | 12 | -14 | 9 | 8 | -2 | 2 | 0
CC(=O)N1c2ccc(S(=O)(=O)N3CCC(C(=O)NCc4ccc(N(C)C)cc4)CC3)cc2CC1C (stereo not given) | -2 | -3 | 16 | -9 | 6 | -18 | · | · | · | · | ·

Screens (PubChem BioAssay)
